The results in this text go back to ChEMBL document CHEMBL1649368, “Novel isatinyl thiosemicarbazones derivatives as potential molecule to combat HIV-TB co-infection” (Eur J Med Chem, 2011).

In brackets after ≈: the same amount, converted by molar mass.

Data set [1] relates to Mycobacterium tuberculosis. The experiment in a line: Antimycobacterial activity against Mycobacterium tuberculosis H37Ra assessed as inhibition of bacterial growth in log phase by agar dilution method. The data set is classed as functional. In short, it runs like this: (§1)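 Log-phase MTB was tested by agar dilution on Middlebrook 7H11 with OADC, following NCCLS guidance. MIC was the lowest concentration giving complete growth inhibition, determined in triplicate.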
In general terms: Agar dilution tests growth on a series of plates holding different concentrations.

Data set [2] has as its system Mycobacterium tuberculosis. The experiment in a line: Antimycobacterial activity against Mycobacterium tuberculosis H37Ra assessed as inhibition of bacterial growth in dormant phase. The data set is classed as functional. In short, it runs like this: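 MTB grown in 7H9 with glycerol, OADC and Tween 80 at 37 °C with rolling to OD600 ~0.6, then washed and held in PBS 6 weeks at 37 °C. Starved cells (~1×10^7 in 1 mL PBS) were exposed to compounds in DMSO at various concentrations for 7 days with shaking. After washing, dilutions were plated on antibiotic-free 7H11 and counted after 4 weeks. MIC was complete growth inhibition, in triplicate.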

In data set [3] the test system is Human immunodeficiency virus 1. The experiment in a line: Antiviral activity against HIV1 3B infected in human MT4 cells assessed as protection against virus-induced cytopathogenicity after 5 days by microtiter plate analysis. To be noted: Human immunodeficiency virus 1, 3B, MT4, 120 h. The data set is classed as functional, organism-based. In short, it runs like this:
(§2)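 MT-4 cells were grown in RPMI-1640 DM with 10% heat-inactivated calf serum and gentamicin. HIV-1 IIIB (100 CCID50) or mock infection was run in parallel with compounds in triplicate, at 37 °C and 5% CO2 for 5 days. Viability was read by MTT spectrophotometry. EC50 was the 50% reduction in virus cytopathic effect; CC50 was the 50% loss of mock-infected cell viability.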

Data set [4] in a line: Cytotoxicity against human MT4 cells after 5 days by spectrophotometry. The class given is cell-based. In short, it runs like this:
as §2

Data set [5] concerns Mycobacterium tuberculosis. The experiment in a line: Antimycobacterial activity against Mycobacterium tuberculosis H37Ra by agar dilution method. The class given is functional. The procedure, abridged:
as §1

Data set [6] deals with T1, Isocitrate lyase (Mycobacterium tuberculosis) (UniProt P9WKK7).
T1 sequence (whole entry): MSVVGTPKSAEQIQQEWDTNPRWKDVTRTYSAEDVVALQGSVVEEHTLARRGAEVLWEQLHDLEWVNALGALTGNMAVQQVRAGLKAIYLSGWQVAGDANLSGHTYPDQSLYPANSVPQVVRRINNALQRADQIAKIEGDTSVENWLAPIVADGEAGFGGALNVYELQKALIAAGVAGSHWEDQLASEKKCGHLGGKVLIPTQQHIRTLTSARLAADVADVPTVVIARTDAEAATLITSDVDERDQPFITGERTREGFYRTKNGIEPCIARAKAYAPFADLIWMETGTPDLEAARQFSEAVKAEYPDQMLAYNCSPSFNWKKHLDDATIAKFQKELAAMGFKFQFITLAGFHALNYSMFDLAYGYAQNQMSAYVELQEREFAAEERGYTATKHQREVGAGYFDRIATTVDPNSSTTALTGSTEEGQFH
The experiment in a line: Inhibition of Mycobacterium tuberculosis isocitrate lyase […]. In short, it runs like this:
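Isocitrate lyase activity was measured at 37 °C as glyoxylate-phenylhydrazone formation from isocitrate with phenylhydrazine, MgCl2 and 2-mercaptoethanol in potassium phosphate buffer. After 10 min the mixture was diluted and absorbance read at 324 nm. Test compounds were added from a 10 mM solution; the 3-nitropropionic acid reference came from a 100 mM solution. % inhibition = (control − test)/control × 100.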

In general, MIC refers to the lowest concentration that inhibits growth of the organism. Usually EC50 stands for the concentration that produces a half-maximal response. What is called CC50 is the concentration at which the toxic effect on the cells reaches its halfway point. As to `CCn1cc(C(=O)O)c(=O)c2cc(F)c(N3CCN(CN4C(=O)/C(=N\NC(=S)NO)c5cc(C)ccc54)C(C)C3)c(F)c21` (configuration not stated), the MIC in data set [1] came out at 0.64 µM (≈ 0.393 µg/mL); in data set [2], 34.6 µM (≈ 21.2 µg/mL); in data set [5], 0.65 µM (≈ 0.399 µg/mL). In data set [3], the EC50 was 11.7 µM. The same compound yielded a CC50 at 120 h in data set [4] of 244 µM.

Turning to `NNC(=O)c1ccncc1` [ISONIAZID], the MIC in data set [1] stood at 0.36 µM (≈ 0.0494 µg/mL); in data set [2], 182 µM (≈ 25 µg/mL).

Turning to `CCn1cc(C(=O)O)c(=O)c2cc(F)c(N3CCN(CN4C(=O)/C(=N\NC(=S)NOC)c5cc(Cl)ccc54)CC3)cc21`, the MIC in data set [1] turned out to be 0.63 µM (≈ 0.388 µg/mL); in data set [2], 19.6 µM (≈ 12.1 µg/mL); in data set [5], 0.65 µM (≈ 0.4 µg/mL). The EC50 in data set [3] turned out to be 19.2 µM. Moreover, the CC50 at 120 h in data set [4] is 193 µM.

Turning to `CO[C@H]1/C=C/O[C@@]2(C)Oc3c(C)c(O)c4c(O)c(c(/C=N/N5CCN(C)CC5)c(O)c4c3C2=O)NC(=O)/C(C)=C\C=C\[C@H](C)[C@H](O)[C@@H](C)[C@@H](O)[C@@H](C)[C@H](OC(C)=O)[C@@H]1C` [RIFAMPIN], the MIC was 0.12 µM (≈ 0.0988 µg/mL) in data set [1] and 15.2 µM (≈ 12.5 µg/mL) in data set [2].

On to `CCn1cc(C(=O)O)c(=O)c2cc(F)c(N3CCN(CN4C(=O)/C(=N\NC(=S)NO)c5cc(F)ccc54)C(C)C3)c(F)c21` (configuration not stated), for which the results for the MIC in data set [1], in data set [2] and in data set [5] were 0.65 µM (≈ 0.401 µg/mL), 36.9 µM (≈ 22.8 µg/mL) and 0.65 µM (≈ 0.401 µg/mL), respectively. The EC50 in data set [3] is 9.93 µM. The compound also had a cytotoxic concentration (CC50) at 120 h in data set [4] of 187 µM.

What is called inhibition is the percentage by which the read-out fell short of the control. In data set [6], `O=C1/C(=N\NC(=S)NO)c2cc(F)ccc2N1CN1CCN(c2ccc(Cl)cc2)CC1` displayed an inhibition of 18.5%. Also, the EC50 in data set [3] was found to be 6.85 µM. Further, in data set [4], the CC50 at 120 h is 194 µM. The MIC in data set [5] was found to be 3.37 µM (≈ 1.56 µg/mL).

For `CCn1cc(C(=O)O)c(=O)c2cc(F)c(N3CCN(CN4C(=O)/C(=N\NC(=S)NO)c5cc(Cl)ccc54)CC3)cc21`, in data set [3], the EC50 is 27.2 µM. The same compound had a half-maximal cytotoxic concentration (CC50) at 120 h in data set [4] of 186 µM. Besides, the MIC in data set [5] was 1.3 µM (≈ 0.783 µg/mL).

Turning to `Cc1ccc2c(c1)/C(=N/NC(=S)NO)C(=O)N2CN1CCN(c2cc3c(cc2F)c(=O)c(C(=O)O)cn3C2CC2)CC1`, the MIC was found to be 12.1 µM (≈ 7.19 µg/mL) in data set [2] and 0.67 µM (≈ 0.398 µg/mL) in data set [5]. For the same compound, the EC50 in data set [3] is 20.9 µM. In addition, in data set [4], the CC50 at 120 h turned out to be 304 µM.

With `CONC(=S)N/N=C1\C(=O)N(CN(C)C)c2ccc(C)cc21`, in data set [3], the EC50 amounted to 64.1 µM. In addition, in data set [4], the midpoint of cytotoxicity, the CC50 at 120 h, lay at 622 µM. In data set [5], this compound came in with an MIC of 19.4 µM (≈ 6.25 µg/mL).

Regarding `COc1ccc(N2CCN(CN3C(=O)/C(=N\NC(=S)NO)c4cc(C)ccc43)CC2)cc1`, the EC50 in data set [3] worked out at 15 µM. Further, in data set [4], it took 321 µM to reach half-maximal cytotoxicity (CC50 at 120 h). The compound further registered an MIC in data set [5] of 13.8 µM (≈ 6.25 µg/mL).

Consider `CONC(=S)N/N=C1\C(=O)N(CN2CCN(c3c(F)cc4c(=O)c(C(=O)O)cn(C5CC5)c4c3OC)CC2C)c2ccc(F)cc21` (configuration not stated), for which the EC50 in data set [3] was 1.88 µM. This compound displayed a CC50 at 120 h in data set [4] of 171 µM. In data set [5], it took 0.15 µM (≈ 0.0984 µg/mL) to inhibit growth (MIC).

For `CONC(=S)N/N=C1\C(=O)N(CN2CCN(c3ccccc3)CC2)c2ccc(C)cc21`, the EC50 in data set [3] turned out to be 17.3 µM. In data set [4], this compound registered a CC50 at 120 h of 276 µM. Also, in data set [5], the MIC came to 12.4 µM (≈ 5.42 µg/mL).

In the case of `COc1ccc(N2CCN(CN3C(=O)/C(=N\NC(=S)NO)c4cc(F)ccc43)CC2)cc1`, in data set [3], the EC50 was determined as 14.7 µM. The compound also gave a CC50 at 120 h in data set [4] of 260 µM. The same compound returned an MIC in data set [5] of 6.83 µM (≈ 3.13 µg/mL).

In the case of `COc1c(N2CCN(CN3C(=O)/C(=N\NC(=S)NO)c4cc(Cl)ccc43)C(C)C2)c(F)cc2c(=O)c(C(=O)O)cn(C3CC3)c12` (configuration not stated), the EC50 in data set [3] was determined as 15.3 µM. In data set [4], the CC50 at 120 h is 234 µM. In data set [5], this compound showed an MIC of 1.19 µM (≈ 0.783 µg/mL).

Take `O=C(O)c1cn(C2CC2)c2cc(N3CCN(CN4C(=O)/C(=N\NC(=S)NO)c5cc(F)ccc54)CC3)c(F)cc2c1=O`: the MIC in data set [1] is 3.27 µM (≈ 1.95 µg/mL); in data set [2], 13.1 µM (≈ 7.82 µg/mL); in data set [5] it was 0.33 µM (≈ 0.197 µg/mL). For the same compound, in data set [3], the EC50 was 16.5 µM. Moreover, in data set [4], it took 222 µM to reach half-maximal cytotoxicity (CC50 at 120 h).

As for `O=C(O)c1cn(C2CC2)c2cc(N3CCN(CN4C(=O)/C(=N\NC(=S)NO)c5cc(Cl)ccc54)CC3)c(F)cc2c1=O`, the EC50 in data set [3] is 33.4 µM. The same compound yielded a CC50 at 120 h in data set [4] of 229 µM. The MIC in data set [5] was 2.54 µM (≈ 1.56 µg/mL).

On to `CCN(CC)CN1C(=O)/C(=N\NC(=S)NOC)c2cc(Cl)ccc21`, for which the EC50 in data set [3] turned out to be 58.4 µM. Further, the 50% cytotoxic concentration (CC50) at 120 h in data set [4] was determined as 454 µM. Also, the lowest concentration to inhibit growth in data set [5] (MIC) was 16.9 µM (≈ 6.25 µg/mL).

Consider `CONC(=S)N/N=C1\C(=O)N(CN2CCN(c3ccc(OC)cc3)CC2)c2ccc(F)cc21`, for which the EC50 in data set [3] is 12.7 µM. Moreover, the midpoint of cytotoxicity in data set [4], the CC50 at 120 h, lay at 276 µM. The MIC in data set [5] was determined as 6.14 µM (≈ 2.9 µg/mL).
